{
  "source": "ChEMBL document CHEMBL1154274",
  "about": "“Oligomeric formylpeptide activity on human neutrophils” (2009)",
  "key": {"[1]": {"experiment": "Activation of cellular function of human neutrophils assessed as induction of chemotactic activity at 0.01 uM", "type": "functional, cell-based", "settings": "Neutrophil", "summary_of_the_method": "(§1)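 48-well microchemotaxis chamber with peptide in the lower compartment, diluted from 10^-2 M DMSO stock into KRPG with 1 mg/mL BSA; tested 10^-12 to 10^-5 M. Filter migration was scored by the leading-front method. Chemotactic index = (migration to attractant − migration to buffer)/migration to buffer. Five experiments, duplicate.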"}, "Neutrophil": {"test_system": "Neutrophil", "experiment": "Ratio of compound to fMLP-OMe potency for induction of chemotactic activity in human neutrophils", "type": "functional"}, "[2]": {"experiment": "Activation of cellular function of human neutrophils assessed as chemotactic index at 0.01 uM", "type": "functional, cell-based", "settings": "Neutrophil", "summary_of_the_method": "as §1"}, "[3]": {"experiment": "Activation of cellular function of cytochalasin B-pretreated human neutrophils assessed as maximal induction of lysozyme release at 10 uM after 15 mins by microplate-based assay", "type": "functional, cell-based", "settings": "Neutrophil", "summary_of_the_method": "(§2)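 Neutrophils from heparinized peripheral blood of fasting healthy donors (dextran sedimentation, Ficoll-Paque, hypotonic NH4Cl lysis), resuspended in KRPG pH 7.4 with 1 mM MgCl2 and CaCl2. Pre-incubated with cytochalasin B for 15 min at 37 °C, then given peptide (final 10^-10 to 10^-4 M) for 15 min at 37 °C. After centrifugation, lysozyme was read by Micrococcus lysodeikticus lysis rate at 465 nm, as net % of Triton X-100 total. Five experiments, duplicate.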"}, "[4]": {"experiment": "Activation of cellular function of cytochalasin B-pretreated human neutrophils assessed as induction of superoxide anion production at 10 uM by microplate-based assay", "type": "functional, cell-based", "settings": "Neutrophil", "summary_of_the_method": "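Microplate ferricytochrome c reduction, superoxide dismutase-inhibitable, in KRPG. Wells held 4 × 10^5 neutrophils and 100 nmol cytochrome c. Cells were pre-incubated with cytochalasin B for 5 min. Peptide (10^-10 to 10^-4 M) was added at zero time at 37 °C. A550 minus A468 was converted to nmol O2− using ε 18.5 mM^-1 cm^-1. Five experiments, duplicate.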"}, "[5]": {"experiment": "Activation of cellular function of cytochalasin B-pretreated human neutrophils assessed as induction of lysozyme release at 1 uM after 15 mins by microplate-based assay", "type": "functional, cell-based", "settings": "Neutrophil", "summary_of_the_method": "as §2"}, "[6]": {"experiment": "Activation of cellular function of human neutrophils assessed as chemotactic index at 0.000001 to 10 uM", "type": "functional, cell-based", "settings": "Neutrophil", "summary_of_the_method": "as §1"}},
  "note": "The source made the active and inactive calls. The rule behind the calls is not given here.",
  "data": [
    {"compound": "COC(=O)[C@H](CCCCN[C@@H](Cc1ccccc1)C(=O)N[C@@H](CC(C)C)C(=O)N[C@H](C=O)CCSC)NC(=O)[C@H](CCCCN[C@@H](Cc1ccccc1)C(=O)N[C@@H](CC(C)C)C(=O)N[C@H](C=O)CCSC)NC(=O)[C@H](Cc1ccccc1)NC(=O)[C@H](CC(C)C)NC(=O)[C@H](CCSC)NC=O", "values": [
      {"measurement": "Activity", "setting": "[1]", "result": "Active"},
      {"measurement": "Ratio", "setting": "Neutrophil", "result": 10},
      {"measurement": "Ratio", "setting": "[2]", "result": 0.9},
      {"measurement": "Activity", "setting": "[3]", "result": "Active"},
      {"measurement": "Activity", "setting": "[4]", "result": "Active"},
      {"measurement": "Efficacy", "setting": "[5]", "result": 40, "unit": "%"},
      {"measurement": "Ratio", "setting": "[6]", "result": 0.95}
    ]},
    {"compound": "COC(=O)[C@H](CCCCN[C@@H](Cc1ccccc1)C(=O)N[C@@H](CC(C)C)C(=O)N[C@H](C=O)CCSC)NC(=O)[C@H](Cc1ccccc1)NC(=O)[C@H](CC(C)C)NC(=O)[C@H](CCSC)NC=O", "values": [
      {"measurement": "Activity", "setting": "[1]", "result": "Active"},
      {"measurement": "Ratio", "setting": "Neutrophil", "result": 10},
      {"measurement": "Activity", "setting": "[3]", "result": "Active"},
      {"measurement": "Activity", "setting": "[4]", "result": "Active"},
      {"measurement": "Efficacy", "setting": "[5]", "result": 40, "unit": "%"}
    ]},
    {"compound": "COC(=O)[C@H](Cc1ccccc1)NC(=O)[C@H](CC(C)C)NC(=O)[C@H](CCSC)NC=O", "values": [
      {"measurement": "Ratio", "setting": "[2]", "result": 1.05},
      {"measurement": "Efficacy", "setting": "[5]", "result": 60, "unit": "%"},
      {"measurement": "Ratio", "setting": "[6]", "result": 1.05}
    ]},
    {"compound": "COC(=O)C[C@H](NCCCC[C@H](NC(=O)[C@H](Cc1ccccc1)NC(=O)[C@H](CC(C)C)NC(=O)[C@H](CCSC)NC=O)C(=O)OC)C(=O)N[C@@H](Cc1ccccc1)C(=O)N[C@@H](CC(C)C)C(=O)N[C@H](C=O)CCSC", "values": [
      {"measurement": "Activity", "setting": "[1]", "result": "Active"},
      {"measurement": "Ratio", "setting": "Neutrophil", "result": 10},
      {"measurement": "Ratio", "setting": "[2]", "result": 0.9},
      {"measurement": "Activity", "setting": "[3]", "result": "Active"},
      {"measurement": "Activity", "setting": "[4]", "result": "Active"},
      {"measurement": "Efficacy", "setting": "[5]", "result": 20, "unit": "%"},
      {"measurement": "Ratio", "setting": "[6]", "result": 0.95}
    ]}
  ]
}
